Data reported in ChEMBL document CHEMBL1914444, “Chemical synthesis, biological evaluation and structure-activity relationship analysis of azaisoindolinones, a novel class of direct enoyl-ACP reductase inhibitors as potential antimycobacterial agents” (Bioorg Med Chem, 2011).
In brackets after ≈: the same amount, converted by molar mass.

Assays:
[1] = test system: Mycobacterium tuberculosis; assay: Antimycobacterial activity Mycobacterium tuberculosis H37Rv after 6 days by MTT colorimetric assay; type: functional, organism-based; conditions: 144 h
[2] = target: T1, Enoyl-[acyl-carrier-protein] reductase [NADH] (Mycobacterium tuberculosis) (UniProt P9WGR1); assay: Inhibition of Mycobacterium tuberculosis InhA using 2-trans-decenoyl-CoA as substrate at 100 uM after 5 mins by spectrophotometry
T1 sequence (whole entry): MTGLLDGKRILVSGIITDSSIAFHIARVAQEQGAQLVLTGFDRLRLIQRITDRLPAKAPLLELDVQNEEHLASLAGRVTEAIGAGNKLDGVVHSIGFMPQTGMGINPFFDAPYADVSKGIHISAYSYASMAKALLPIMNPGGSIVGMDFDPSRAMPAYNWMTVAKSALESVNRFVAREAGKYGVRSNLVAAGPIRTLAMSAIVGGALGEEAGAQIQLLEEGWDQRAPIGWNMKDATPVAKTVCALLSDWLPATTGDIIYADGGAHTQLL
Method in brief: (§1)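 Recombinant M. tuberculosis InhA expressed in E. coli (70 nM) was pre-incubated with NADH and compound in 30 mM PIPES, 150 mM NaCl, pH 6.8, 25 °C, with 0.5% final DMSO. Substrate was 2-trans-decenoyl-CoA. Activity was followed as the decrease in A340; initial rates gave % inhibition versus control. Run in triplicate.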

[3] = target: T1, Enoyl-[acyl-carrier-protein] reductase [NADH] (Mycobacterium tuberculosis); assay: Inhibition of Mycobacterium tuberculosis InhA using 2-trans-decenoyl-CoA as substrate at 30 uM after 5 mins by spectrophotometry; method in brief: as §1

Compound	MIC [1]	inhibition [2]	inhibition [3]	IC50 [1]
CCCCCCCCCCCCNc1cccc(C2(O)NC(=O)c3cnccc32)c1 (racemic)	> 100 µM	9%	1%	
CCCCCCCCCCCCOc1cccc(C2(O)NC(=O)c3cnccc32)c1 (racemic)	156 µM (≈ 64 µg/mL)	27%	12%	
CCCCCCCCOc1cccc(C2(O)NC(=O)c3cnccc32)c1 (racemic)	250 µM (≈ 88.6 µg/mL)	12%		
CCCCCCCCCCCCCCC1(O)NC(=O)c2cnccc21 (racemic)	> 100 µM	10%		
O=C(O)c1cn(C2CC2)c2cc(N3CCNCC3)c(F)cc2c1=O [CIPROFLOXACIN]	2.5 µM (≈ 0.828 µg/mL)			
CCCCCCCCCCCCOc1cccc(C2(OC)NC(=O)c3cnccc32)c1 (racemic)	25 µM (≈ 10.6 µg/mL)	0%		10 µM
NNC(=O)c1ccncc1 [ISONIAZID]	0.6 µM (≈ 0.0823 µg/mL)			
CCCCCCCCCCCCCCCCCCSc1cccc(C2(O)NC(=O)c3cnccc32)c1 (racemic)	> 100 µM		26%	
CCCCCCCCCCCCOC1(c2ccccc2)NC(=O)c2cnccc21 (racemic)	25 µM (≈ 9.86 µg/mL)		20%	9.5 µM
CCCCCCCCCCCCOc1ccc(C2(O)NC(=O)c3cnccc32)cc1 (racemic)	> 100 µM	16%	1%	
CCCCCCCCCCCCCCCCCCOc1cccc(C2(O)NC(=O)c3cnccc32)c1 (racemic)	25 µM (≈ 12.4 µg/mL)	67%	28%	12 µM
CCCCCCCCCCCCSc1cccc(C2(O)NC(=O)c3cnccc32)c1 (racemic)	12.5 µM (≈ 5.33 µg/mL)	66%	15%	6.5 µM
CCCCCCCCCCCCc1cccc(C2(O)NC(=O)c3cnccc32)c1 (racemic)	9.8 µM (≈ 3.87 µg/mL)			7 µM
CCCCCCCCCCCCN1C(=O)c2cnccc2C1(O)c1ccccc1 (racemic)	12.5 µM (≈ 4.93 µg/mL)	13%	0%	4.5 µM
CCCCCCCCCCCCOc1ccccc1C1(O)NC(=O)c2cnccc21 (racemic)	> 100 µM	0%	0%	
